Many of the other results were omitted from the sample, so hits are more common in it than they were.
Dynein transport: blocks dynein driven cargo transport along microtubules. AID 1381. z-score, hits read low. 3617.4 mouse cells, GR-EGFP nuclear translocation imaging; test concentration mostly 20 µM; stimulated with dexamethasone, 1 µM; stronger effect = lower value. actives 0.47% (n = 220,000);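 active = plate z-score of nuclear minus cytoplasmic receptor signal below a set negative limit, without overly bright fluorescence or cell loss, cut at about -3.5 in these data, passing the limit was not always enough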;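 note: z-score of nuclear minus cytoplasmic ring GR-EGFP intensity difference per well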
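Also added – dexamethasone, 1.0 µM final · Buffer or medium – tet-free, stripped-serum medium · Schedule – induction 48 h, compound 1 h, agonist 30 min · Detection – formaldehyde fixation, Hoechst nuclear stain, 10x automated fluorescence imaging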
UPR CHOP act: apoptotic UPR (CHOP) activation | CHO-CHOP luciferase reporter, luminescence; percent of tunicamycin response over DMSO baseline | activation, % at 10 µM | actives 0.34% (n = 330,000) | AID 449763;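 active = at 10 µM dose, activation of 40% or more, normalized to positive control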
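Dosing – one dose, 10 µM in 0.5% DMSO · System – CHO-CHOP cells, stable luciferase reporter of PERK-eIF2a-CHOP signalling · Input – 500 cells/well · Control set – tunicamycin 10 µg/mL final as positive, DMSO-only wells as negative · Timing – 6 h compound treatment, 37 °C · Measure – % activation vs tunicamycin · Technique – luminescence read with Steady-Glo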
T cruzi inh: T. cruzi replication inhibition | inhibition, % (test concentration not listed) | T. cruzi beta-gal in NIH3T3, luminescence, 90 h | AID 1885 | actives 1.4% (n = 300,000);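 active = mean inhibition across valid replicates above about 55%, limit read from the data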;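 note: signal also drops with host cell toxicity which is not excluded here; higher percent means less beta-gal luminescence so fewer parasites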
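compound dosing = single 50 nL compound addition per well in DMSO | material = NIH/3T3 host cells with β-galactosidase reporter T. cruzi | input = 5,000 host fibroblasts per well | timing = ≥90 h infection period, 3 h prior cell attachment | read-out basis = percent inhibition of parasite-derived β-gal signal | detection = GalScreen β-gal luminescence, detergent lysis, 60 min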
UPR XBP1 act: activators of adaptive arm of unfolded protein response (XBP1). activation, % at 20 µM. actives 0.33% (n = 330,000). CHO-XBP1 luciferase reporter, IRE1-XBP1 UPR activation, luminescence; percent of tunicamycin response, DMSO as zero;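 active = versus positive control, 20 µM dose yields 30% or more activation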
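Material: CHO-XBP1 cells stably carrying IRE1-XBP1-driven luciferase reporter | Medium: F12 with 10% serum | Compound dosing: 20 µM single concentration, DMSO 1% | Incubation: Overnight seeding at 37 °C, 6 h compound treatment at 37 °C | Detection: Steady-Glo luminescence read | Read-out basis: % activation of reporter signal versus tunicamycin and DMSO controls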
CHOP inhibitor: CHOP inhibition in unfolded protein response; CHO-K1 CHOP-promoter luciferase, tunicamycin-induced, 15-18 h; inhibition, % at 10 µM; actives 3.8% (n = 220,000);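 active = compounds that reduced the stress-induced luciferase reporter signal by more than about 70% of percent inhibition, limit read from the data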
Lmaj promast: reduces viability of Leishmania major promastigotes. resazurin fluorescence viability. inhibition, % at 10 µM. actives 9% (n = 200,000). AID 1063; in the data active = inhibition above about 50%;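 note: promastigotes grown with compound for 44 hours at 28 °C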
A number is an active result.

For Cn1c(O)c(N=NC(=S)Nc2ccccc2F)c2cc(S(=O)(=O)N3CCOCC3)ccc21 the results were Dynein transport inactive, T cruzi inh inactive, CHOP inhibitor inactive and Lmaj promast inactive.
For COc1ccccc1/C=c1\sc2nc(-c3cccs3)nn2c1=O the results were Dynein transport inactive and Lmaj promast inactive.
CC1CCN(c2ccc3c(c2)S(=O)(=O)c2cccc(C(=O)NC4CCCCC4)c2C3=O)CC1 was read as UPR CHOP act inactive and UPR XBP1 act inactive.
CCC(=O)Nc1ccc(C(=O)NNC(=O)C2CCCCC2)cc1 was read as UPR CHOP act inactive and UPR XBP1 act inactive.
For COc1ccc(/C=C2\SC(=O)N(CCNC(=O)C3CC4C=CC3C4)C2=O)cc1 (stereo not drawn) the results were Dynein transport inactive, UPR CHOP act inactive, T cruzi inh inactive, UPR XBP1 act inactive, CHOP inhibitor inactive and Lmaj promast 96.
`Cc1sc(/C=C2\C(=O)ON=C2c2ccccc2)cc1Br` gave Dynein transport inactive, UPR CHOP act inactive, T cruzi inh inactive, UPR XBP1 act inactive, CHOP inhibitor 88 and Lmaj promast inactive.
For Cc1cc(N2CCCC2)ccc1/C=N/n1cnnc1 the results were Dynein transport inactive, UPR CHOP act inactive, T cruzi inh inactive, UPR XBP1 act inactive, CHOP inhibitor inactive and Lmaj promast 67.
`S=c1nc(C2CC2)n(-c2ccccc2)[nH]1` gave Dynein transport inactive, UPR CHOP act inactive, T cruzi inh inactive, UPR XBP1 act inactive and CHOP inhibitor inactive.
For CCOC(=O)c1cc2c(=O)n3ccccc3nc2n(CC(C)C)c1=NC(=O)c1ccco1 the results were Dynein transport inactive, UPR CHOP act inactive, T cruzi inh inactive, UPR XBP1 act inactive, CHOP inhibitor inactive and Lmaj promast inactive.
Screening Cc1ccc(C(=O)N(C)CC(=O)Nc2ccc(N3CCOCC3)cc2)s1 returned UPR CHOP act inactive, T cruzi inh inactive and UPR XBP1 act inactive.
N#Cc1c(NCCCO)nc(-c2ccccc2)c2c1CCCC2 was read as Dynein transport inactive, UPR CHOP act inactive, T cruzi inh inactive, UPR XBP1 act inactive, CHOP inhibitor 78 and Lmaj promast inactive.
`CCOc1ccc(NC(=O)NNC(=O)COc2ccc3ccccc3c2)cc1` gave UPR CHOP act inactive, T cruzi inh inactive and UPR XBP1 act inactive.
For c1ccc(COc2ccc(OCCCNC3CCCC3)cc2)cc1 the results were Dynein transport inactive, UPR CHOP act inactive, T cruzi inh inactive, UPR XBP1 act inactive, CHOP inhibitor inactive and Lmaj promast 100.
Screening O=C(Nc1nc2ccccc2s1)C1CCCN1S(=O)(=O)c1ccc(Cl)cc1 (stereo not drawn) returned Dynein transport inactive, UPR CHOP act inactive, T cruzi inh inactive, UPR XBP1 act inactive, CHOP inhibitor 92 and Lmaj promast 99.
For CCc1ccc(NC(=S)NC(=O)c2c(-c3ccccc3Cl)noc2C)cc1 the results were Dynein transport inactive, UPR CHOP act inactive, T cruzi inh inactive, UPR XBP1 act inactive and CHOP inhibitor inactive.
COc1ccc(NC(=O)c2cc(-c3cccnc3)nc3c(C)c(C)ccc23)c(OC)c1 was read as Dynein transport inactive, UPR CHOP act inactive, T cruzi inh 56, UPR XBP1 act inactive, CHOP inhibitor inactive and Lmaj promast inactive.
For C=CC[C@H](CC(=O)NCCO)C(=O)N[C@@H](COC(=O)[C@H](CC=C)CC(=O)OC(C)(C)C)Cc1ccccc1 the results were UPR CHOP act inactive and UPR XBP1 act inactive.
Screening Cc1noc(/C=C/c2ccco2)c1S(=O)(=O)N1CCC(C(=O)N2CCc3ccccc3C2)CC1 returned Dynein transport inactive, UPR CHOP act inactive, T cruzi inh inactive, UPR XBP1 act inactive, CHOP inhibitor inactive and Lmaj promast 73.
`O=C(NCCCN1CCOCC1)C(Sc1ccccc1)c1ccccc1` (stereo not drawn) gave Dynein transport inactive, UPR CHOP act inactive, T cruzi inh inactive, UPR XBP1 act inactive, CHOP inhibitor inactive and Lmaj promast 90.5.
